Measurements published in ChEMBL document CHEMBL5705906 (Nat Commun, 2017).
Activity calls are given as the source filed them. The calls are words filed in the database; no cut-off is given here.

How the values were obtained:
BaF3 [1] = assay: Inhibition of EGFR-C797S/T790M/del19 mutant in mouse BaF3 cells assessed as reduction in EGFR phosphorylation incubated for 6 hrs by Western blotting analysis; type: cell-based
BaF3 [2] = assay: Inhibition of EGFR-C797S/T790M/del19 mutant in mouse BaF3 cells assessed as reduction in ERK phosphorylation incubated for 6 hrs by Western blotting analysis; type: cell-based
BaF3 [3] = assay: Inhibition of EGFR-del19 mutant in mouse BaF3 cells assessed as inhibition of S6 phosphorylation at 10 to 1000 nM incubated for 6 hrs by Western blotting analysis; type: cell-based; conditions: dose 10-1000 nM
Outline: (§1)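 Ba/F3 cells carrying the stated EGFR mutant were made IL-3-independent after 1 week of 7 µM blasticidin selection. They were grown in low-glucose DMEM with 10% FBS and exposed to inhibitor for 6 h. Cells were washed in cold PBS, lysed in SDS buffer (100 mM Tris, 1% SDS, 10% glycerol) and boiled 5 min. Protein was measured by BCA, run on SDS-PAGE, transferred to PVDF, blocked in 5% BSA or milk/TBS-T, and immunoblotted.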

BaF3 [4] = assay: Inhibition of EGFR-T790M/del19 mutant in mouse BaF3 cells assessed as inhibition of S6 phosphorylation at 10 to 1000 nM incubated for 6 hrs by Western blotting analysis; type: cell-based; conditions: dose 10-1000 nM; outline: as §1
A549 = assay: Anticancer activity against KRAS-mutated human A549 cells assessed as reduction in cell viability at 1 to 10000 nM incubated for 72 hrs by CellTiter-Glo assay; type: functional, cell-based; conditions: dose 1-10000 nM
BaF3 [5] = assay: Inhibition of EGFR-C797S/T790M/L858R mutant expressed in mouse BaF3 cells assessed as inhibition of ERK phosphorylation at 10 to 1000 nM incubated for 6 hrs by Western blotting analysis; type: cell-based; conditions: dose 10-1000 nM
Outline: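 Ba/F3 cells expressing EGFR-L858R-series mutants treated with inhibitors for 6 h. SDS lysates quantified by BCA, run on SDS-PAGE and blotted to PVDF. Probed for phospho-EGFR (Tyr1068), total EGFR and downstream phospho-proteins.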

PC-9 [6] = assay: Anti-tumor activity against EGFR T790M/del19 mutant expressing gefitinib-resistant human PC-9 cells xenografted in Balb-c nu/nu mouse assessed as prolonged survival at 75 mg/kg, po administered for 42 days; type: functional, organism-based; conditions: time 42.0 day
[7] = Cytotoxicity against mouse Ba/F3 EGFR-Del19/T790M/C797S cells assessed as inhibition of cell viability by measuring fold change at 30 nM incubated for 72 hrs in presence of cetuximab by CellTiter-Glo assay relative to brigatinib alone; type: functional
PC-9 [8] = assay: Anti-tumor activity against human PC-9 cells expressing EGFR-C797S/T790M/del19 mutant xenografted in Balb-c nu/nu mouse assessed as prolonged survival at 75 mg/kg, po administered for 60 days and measured twice weekly in presence of cetuximab; type: functional, organism-based; conditions: time 60.0 day
Outline: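 PC9 EGFR-C797S/T790M/del19 xenografts in Balb-c nu/nu mice, randomized at ~200 mm³. […] Tumour volume 0.5×length×width² and body weight measured twice weekly. Survival shown by Kaplan-Meier curve. N = 6. Mann-Whitney U test on tumour volume at day 23.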

PC-9 [9] = assay: Anti-tumor activity against human PC-9 cells expressing EGFR-C797S/T790M/del19 mutant xenografted in Balb-c nu/nu mouse assessed as prolonged survival at 75 mg/kg, po administered for 60 days and measured twice weekly in presence of panitumumab; type: functional, organism-based; conditions: time 60.0 day
Outline: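 PC9 EGFR-C797S/T790M/del19 xenografts in Balb-c nu/nu mice, randomized at ~200 mm³. […] Tumour volume 0.5×length×width² measured twice weekly. Survival by Kaplan-Meier. N = 6. Mann-Whitney U test at days 16 and 23.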

BaF3 [10] = conditions: Mus musculus, dose 10-1000 nM
BaF3 [11] = conditions: Mus musculus, dose 10-1000 nM, time 6.0 hrs
[12] = test system: Epidermal growth factor receptor (Homo sapiens), P00533 [UNDEFINED MUTATION]; conditions: PC-9, dose 10-1000 nM
[13] = test system: Epidermal growth factor receptor (Homo sapiens), P00533 [UNDEFINED MUTATION]; conditions: PC-9, dose 10-1000 nM; remark: listed apart in the source
[14] = test system: Epidermal growth factor receptor (Homo sapiens), P00533 [UNDEFINED MUTATION]; conditions: PC-9, dose 10-1000 nM; remark: listed apart in the source
[15] = test system: Epidermal growth factor receptor (Homo sapiens), P00533 [UNDEFINED MUTATION]; conditions: PC-9, dose 10-1000 nM; remark: listed apart in the source
[16] = test system: Epidermal growth factor receptor (Homo sapiens), P00533 [UNDEFINED MUTATION]; conditions: MGH121, dose 10-1000 nM
[17] = test system: Epidermal growth factor receptor (Homo sapiens), P00533 [UNDEFINED MUTATION]; conditions: MGH121, dose 10-1000 nM; remark: listed apart in the source
[18] = test system: Epidermal growth factor receptor (Homo sapiens), P00533 [UNDEFINED MUTATION]; conditions: MGH121, dose 10-1000 nM; remark: listed apart in the source
[19] = test system: Epidermal growth factor receptor (Homo sapiens), P00533 [UNDEFINED MUTATION]; conditions: PC-9, dose 10-1000 nM; remark: listed apart in the source
[20] = test system: Epidermal growth factor receptor (Homo sapiens), P00533 [UNDEFINED MUTATION]; conditions: PC-9, dose 10-1000 nM; remark: listed apart in the source
PC-9 [21] = conditions: Homo sapiens, dose 75.0 mg/kg, route po, time 15.0 day
PC-9 [22] = conditions: Homo sapiens, dose 75.0 mg/kg, route po, time 15.0 day; remark: listed apart in the source
PC-9 [23] = conditions: Homo sapiens, dose 75.0 mg/kg, route po, time 15.0 day; remark: listed apart in the source
BaF3 [24] = conditions: Mus musculus, dose 30-1000 nM, time 6.0 hrs
BaF3 [25] = conditions: Mus musculus, dose 30-1000 nM, time 6.0 hrs; remark: listed apart in the source
[26] = test system: Epidermal growth factor receptor (Homo sapiens), P00533 [UNDEFINED MUTATION]; conditions: PC-9, dose 500.0 nM, time 48.0 hrs
[27] = test system: Epidermal growth factor receptor (Homo sapiens), P00533 [UNDEFINED MUTATION]; conditions: MGH121, dose 500.0 nM, time 48.0 hrs
[28] = test system: Epidermal growth factor receptor (Homo sapiens), P00533 [UNDEFINED MUTATION]; conditions: MGH121, dose 500.0 nM, time 48.0 hrs; remark: listed apart in the source
PC-9 [29] = conditions: Homo sapiens, dose 75.0 mg/kg, route po, time 60.0 day

Epidermal growth factor receptor (Homo sapiens), P00533 [UNDEFINED MUTATION], sequence (P00533 whole entry, looked up, change not shown): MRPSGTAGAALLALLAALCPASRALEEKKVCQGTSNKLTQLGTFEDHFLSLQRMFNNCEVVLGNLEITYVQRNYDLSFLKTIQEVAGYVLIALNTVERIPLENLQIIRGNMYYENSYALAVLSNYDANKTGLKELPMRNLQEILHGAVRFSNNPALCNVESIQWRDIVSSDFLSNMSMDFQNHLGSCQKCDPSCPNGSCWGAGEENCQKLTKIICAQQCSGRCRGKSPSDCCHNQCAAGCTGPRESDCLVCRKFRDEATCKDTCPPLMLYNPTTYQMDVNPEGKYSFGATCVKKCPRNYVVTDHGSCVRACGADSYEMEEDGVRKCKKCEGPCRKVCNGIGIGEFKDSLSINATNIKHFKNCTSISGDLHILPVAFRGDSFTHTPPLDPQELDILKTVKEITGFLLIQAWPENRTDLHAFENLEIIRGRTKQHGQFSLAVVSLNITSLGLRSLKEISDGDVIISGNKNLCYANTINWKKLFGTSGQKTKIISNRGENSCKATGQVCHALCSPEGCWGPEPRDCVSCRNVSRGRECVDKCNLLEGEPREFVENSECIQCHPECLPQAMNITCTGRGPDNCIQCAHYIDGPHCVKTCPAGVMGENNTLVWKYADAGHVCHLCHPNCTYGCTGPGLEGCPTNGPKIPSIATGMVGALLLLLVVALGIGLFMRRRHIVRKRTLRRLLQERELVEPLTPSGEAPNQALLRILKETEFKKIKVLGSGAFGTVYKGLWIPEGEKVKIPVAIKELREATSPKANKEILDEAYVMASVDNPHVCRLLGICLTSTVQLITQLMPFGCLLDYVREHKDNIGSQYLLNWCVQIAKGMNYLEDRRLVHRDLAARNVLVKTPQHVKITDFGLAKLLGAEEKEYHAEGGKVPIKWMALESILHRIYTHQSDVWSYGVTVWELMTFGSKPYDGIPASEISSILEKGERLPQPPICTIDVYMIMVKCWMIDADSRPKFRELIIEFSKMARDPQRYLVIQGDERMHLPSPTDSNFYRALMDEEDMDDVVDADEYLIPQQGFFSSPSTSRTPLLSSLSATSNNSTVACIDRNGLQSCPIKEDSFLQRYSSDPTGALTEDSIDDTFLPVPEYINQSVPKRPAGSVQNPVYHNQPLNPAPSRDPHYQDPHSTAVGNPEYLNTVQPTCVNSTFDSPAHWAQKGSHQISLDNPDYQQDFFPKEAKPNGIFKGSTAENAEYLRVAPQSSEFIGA

## COc1cc(N2CCC(N3CCN(C)CC3)CC2)ccc1Nc1ncc(Cl)c(Nc2ccccc2P(C)(C)=O)n1 [BRIGATINIB]
BaF3 [1]
  inhibition: Dose-Dependent Effect
BaF3 [2]
  inhibition: Dose-Dependent Effect
BaF3 [3]
  inhibition: Active
BaF3 [4]
  inhibition: Active
A549
  Activity: Active
BaF3 [5]
  inhibition: Active
PC-9 [6]
  Activity: Active
[7]
  fold change (FC): ~3
PC-9 [8]
  Activity: Active
PC-9 [9]
  Activity: Active
BaF3 [10]
  inhibition: Dose-Dependent Effect
BaF3 [11]
  inhibition: Active
[12]
  inhibition: Active
[13]
  inhibition: Active
[14]
  inhibition: Active
[15]
  inhibition: Active
[16]
  inhibition: Active
[17]
  inhibition: Active
[18]
  inhibition: Active
[19]
  inhibition: Active
[20]
  inhibition: Active
PC-9 [21]
  inhibition: Active
PC-9 [22]
  inhibition: Active
PC-9 [23]
  inhibition: Active
BaF3 [24]
  inhibition: Active
BaF3 [25]
  inhibition: Active
[26]
  inhibition: Active
[27]
  inhibition: inactive
[28]
  inhibition: Active
PC-9 [29]
  inhibition: Active
